# pIC50: −log10 of the molar value.
# Key:
# [1] = Qualitative solubility in water and organic solvents; type: physicochemical
# [2] = test system: MCF7 cells (ER+ breast cancer); experiment: Sulforhodamine B; type: cell-based, human; settings: for Selectivity index (SI): IC50 (MCF12A) / IC50 (MCF7)
# [3] = test system: T47D cells (ER+ breast cancer); experiment: Sulforhodamine B; type: cell-based, human; settings: for pIC50: T47D
# [4] = test system: MDA-MB-231 cells (ER- / triple negative breast cancer); experiment: Sulforhodamine B; type: cell-based, human; settings: for Selectivity index (SI): IC50 (MCF12A) / IC50 (MDA-MB-231)
# [5] = test system: H295R cells (adrenocortical carcinoma); experiment: Sulforhodamine B; type: cell-based, human
# [6] = test system: MCF12A cells (non-cancerous breast); experiment: Sulforhodamine B; type: cell-based, human
# [7] = test system: zebrafish (Danio rerio) embryos; settings: concentrations far less than its IC50 value in human cancer cells; cited from earlier work
# [8] = Stability in DMSO; type: physicochemical; settings: for free anastrozole observed in DMSO (1H NMR): 2 mM, 15 min
# [9] = biological target: T1, aromatase (CYP19) in H295R cells (Homo sapiens, UniProt P11511); experiment: Tritiated water-release assay of aromatase activity in H295R cells; type: cell-based
# T1 sequence (P11511 1-503): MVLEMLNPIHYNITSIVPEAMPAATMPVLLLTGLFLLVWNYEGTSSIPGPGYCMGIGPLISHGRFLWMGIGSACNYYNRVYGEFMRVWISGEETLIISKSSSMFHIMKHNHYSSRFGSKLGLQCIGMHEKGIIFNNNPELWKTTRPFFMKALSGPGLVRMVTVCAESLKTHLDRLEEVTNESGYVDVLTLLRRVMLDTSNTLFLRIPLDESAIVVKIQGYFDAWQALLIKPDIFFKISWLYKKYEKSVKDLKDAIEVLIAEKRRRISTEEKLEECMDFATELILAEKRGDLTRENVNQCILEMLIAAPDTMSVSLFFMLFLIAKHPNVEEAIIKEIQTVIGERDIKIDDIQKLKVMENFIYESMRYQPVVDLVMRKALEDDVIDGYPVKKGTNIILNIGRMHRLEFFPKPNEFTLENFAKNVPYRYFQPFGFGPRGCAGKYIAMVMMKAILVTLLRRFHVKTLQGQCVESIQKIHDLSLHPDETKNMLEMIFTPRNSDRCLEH
# How it was run: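 H295R cells were seeded at 100,000/well in DMEM/F-12 with Nu Serum and ITS for 24 h, then washed with PBS. They were incubated 1.5 h at 37 °C, 5% CO2, in phenol red-free DMEM/F-12 with 54nM 1β-3H-androstenedione plus test compound at 0.1, 1, 10, 100 nM. Released tritiated water was counted by liquid scintillation. Controls were cell-free blanks and 0.1% DMSO. Data are mean ± SD.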
# [10] = test system: zebrafish (Danio rerio) embryos; experiment: Zebrafish embryo toxicity assay; type: in vivo; settings: 0.1, 0.5, 1 μM; 24-96 hpf; vs untreated control
# How it was run: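 Wild-type Danio rerio embryos were raised at 28.5 °C. From the 2- or 4-cell stage they were exposed in 5 mL fish medium to test compound at 0.1, 0.5, 1 μM (0.5% DMSO final). Medium was refreshed at 48 h. Mortality, gross morphology and hatching were scored by stereomicroscope every 24 h to 96 hpf, against an untreated control. Triplicates, 60 embryos per treatment from three crosses; mean ± SD.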
# [11] = Stability in cell culture medium/DMSO; type: physicochemical; settings: 10 μM, full DMEM/F12 medium (max 0.1% DMSO), 37 °C, 1.5 h, HPLC
# How it was run: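 Test compound at 10 μM in DMEM/F12 (0.1% DMSO, from DMSO stock) was held 1.5 h at 37 °C. Released ligand was extracted into diethyl ether, then cleaned on silica with acetone. The residue was redissolved in acetone with 100 μM hydrocortisone as external standard. It was run on C18 UHPLC with a 13 min water/acetonitrile gradient at 2 mL/min, with UV detection, and quantified against standard curves. Three replicates.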
# [12] = Solubility in culture medium/DMSO and water/DMSO by UV-Vis; type: physicochemical
# How it was run: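 Test compound in phenol red-free DMEM-F12 (0.1% DMSO) at 0.01, 0.1, 1, 5, 10, 20 μM, and in water (max 0.5% DMSO) at 1, 5, 10, 15 μM. Each solution was passed through a 0.2 μm syringe filter, then absorbance at 350–370 nm was read on a plate reader. A linear concentration–absorbance relationship was taken to indicate solubility.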
# [13] = MDA-MB-231, 48 h exposure, SRB assay
# [14] = H295R, 48 h exposure, SRB assay
# [15] = MCF12A (non-cancerous), 48 h exposure, SRB assay
molecule,measurement,setting,value
"CC(C)(C#N)c1cc(Cn2cncn2)cc(C(C)(C)C#N)c1.CS(C)=O.[Cl-].[Cl-].[Cl-].[Cl-].[Na+].[Ru+3] [Complex 3, Na[trans-RuCl4ATZ(DMSO)]]",solubility in water (qualitative),[1],soluble in water
N.N.[Cl][Pt][Cl] [cisplatin],Selectivity index (SI),[2],2.12
same,pIC50,"[2]; MCF7, 48 h exposure, SRB assay",4.70
same,pIC50,"[3]; 48 h exposure, SRB assay",< 3.82
same,Selectivity index (SI),[4],1.32
same,pIC50,[4]; [13],4.49
same,pIC50,[5]; [14],4.06
same,pIC50,[6]; [15],4.37
same,hatching rate of zebrafish embryos,[7],significant inhibition of hatching rate
"C1=CCCC=CCC1.CC(C)(C#N)c1cc(Cn2cncn2)cc(C(C)(C)C#N)c1.CC(C)(C#N)c1cc(Cn2cncn2)cc(C(C)(C)C#N)c1.[Cl-].[Cl-].[Ru+2] [Complex 1, RuCOD(ATZ)2Cl2]",free anastrozole observed in DMSO (1H NMR),[8],25%
"CC(C)(C#N)c1cc(Cn2cncn2)cc(C(C)(C)C#N)c1 [anastrozole, reference compound]",pIC50,"[2]; Homo sapiens, MCF7, 48 h",< 4.00
same,pIC50,"[3]; Homo sapiens, 48 h",< 4.00
same,pIC50,"[4]; Homo sapiens, MDA-MB-231, 48 h",< 4.00
same,pIC50,"[5]; Homo sapiens, NCI-H295R, 48 h",< 4.00
same,pIC50,"[6]; Homo sapiens, MCF-12A, 48 h",< 4.00
same,inhibition at 0.01 µM,"[9]; NCI-H295R, read-out: inhibition of aromatase activity",~50%
RuCp(PPh3)2(ATZ)BF4 [Complex 2],Selectivity index (SI),[2],1.16
same,pIC50,"[2]; MCF7, 48 h exposure, SRB assay",6.30
same,Selectivity index (SI),[3]; IC50 (MCF12A) / IC50 (T47D),1.81
same,pIC50,"[3]; 48 h exposure, SRB assay",6.49
same,Selectivity index (SI),[4],1.49
same,pIC50,[4]; [13],6.41
same,pIC50,[5]; [14],6.20
same,Selectivity index (SI),[5]; IC50 (MCF12A) / IC50 (H295R),0.92
same,pIC50,[6]; [15],6.24
same,aromatase inhibitory activity at higher concentrations,"[9]; above 10 nM (tested up to 100 nM), 1.5 h, H295R cells",slight aromatase inhibitory activity
same,inhibition of aromatase activity,"[9]; up to 10 nM, 1.5 h, H295R cells",No significant inhibition
same,hatching delay of zebrafish embryos,[10],no apparent
same,mortality of zebrafish embryos,[10],no apparent
same,phenotype changes of zebrafish embryos,[10],no apparent
same,free anastrozole observed in DMSO (1H NMR),[8],2%
same,change of UV-Vis absorption spectrum in DMSO,[8]; over 1 h,No apparent change
same,released anastrozole in culture medium,[11],4%
same,solubility in culture medium,[12]; full DMEM/F12 medium (0.1% DMSO),≥ 20 µM
same,solubility in water,[12]; water (max 0.5% DMSO),≥ 15 µM
same,solubility in organic solvents (qualitative),[1],"soluble in acetone, alcohols and dimethyl sulfoxide (DMSO)"
same,solubility in water (qualitative),[1],poorly soluble in water

# Reference: publication PMC7221417 (European journal of medicinal chemistry, 2020)
